Screening data: PubChem, several laboratories
An excerpt weighted towards active compounds, which were near 1.6% of everything screened.
SENP1 inh = SENP1 (human) catalytic domain inhibition. inhibition, % at 10 µM. hit rate 0.21% among 360,000. recombinant SENP1 catalytic domain, CyPet-SUMO1-YPet FRET cleavage. Q9P0U3. AID 624204;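 active = inhibition at least 30% at 10 µM, raw YFP signal under a set limit, fluorescence ratio 0.5 to 1.5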;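 note: 0% = enzyme with DMSO and 100% = no enzyme wells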
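Test system: hSENP1 catalytic domain, recombinant; Amount: 20 pM final SENP1 enzyme; Medium: Tris pH 8 buffer plus EDTA, NaCl, BME, BSA, NP40, catalase; Schedule: 50 min enzyme reaction, room temperature, light-protected; Technique: FRET fluorescence in CFP and YFP emission channels; Controls: no-enzyme wells low, DMSO-plus-enzyme wells high control.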
HNF4A DNA FP = change in binding of human HNF4 alpha to DNA; P41235; HNF4a-FITC DNA binding, fluorescence polarization, 1 h; activity change, % at 10 µM; hit rate 0.3% among 360,000; AID 1224865; in the data active = activity change above about 30%, passing the limit was not always enough
CSN deneddyl inh = blocks human CSN-mediated cullin deneddylation; inhibition, % at 12.5 µM; Purified CSN, SCF-Nedd8-OG deneddylation, fluorescence polarization; hit rate 0.38% among 360,000;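 active = pattern-corrected inhibition above about 35%, with an unprinted fluorescence ratio check between 0.5 and 1.5, limit read from the data, passing the limit was not always enough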;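 note: 0% = enzyme with substrate and 100% = substrate without enzyme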
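Assay system: purified human Csn5 enzyme expressed in HEK293T cells; measure: % inhibition; also added: SCFSkp2-Nedd8OG substrate at 10 nM final; technique: fluorescence polarization; times: reaction 90 min, room temperature; medium: Tris buffer pH 7.5, NaCl, DTT, Tween-20, trehalose, ovalbumin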
Rpn11 inh = Rpn11 (human) deubiquitinase inhibition; human 26S proteasome, Ub4-pepOG fluorescence polarization; 20S core pre-blocked with epoxomicin; inhibition, % at 20 µM; hit rate 0.59% among 360,000; AID 588493;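 active = inhibition at 20 µM, scaled to each plate's controls, above about 33%, limit read from the data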
TPT1 inh = inhibitors of Candida albicans tRNA 2'-phosphotransferase TPT1 | recombinant caTPT1, FP RNA substrate dephosphorylation | inhibition, % at 5 µM | hit rate 0.81% among 300,000;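 active = inhibition above the mean of all tested compounds plus 3 SD, set per screening campaign, cut at about 24% in these data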;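 note: plate controls were DMSO alone for no effect and ferristatin control at 100 nM for full effect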
Rpn11 confirm = Rpn11 inhibition confirmation, single concentration. shares compounds with Rpn11 inh. purified human 26S proteasome, Ub4-pepOG fluorescence polarization; proteasome pretreated with epoxomicin. inhibition, % at 20 µM. hit rate 29% among 1,900. AID 602318
MMP-2 counter = blocks human MMP-2, flagging nonselective RPN11 hits | shares compounds with Rpn11 inh | recombinant MMP-2, FRET peptide cleavage fluorescence | inhibition, % at 20 µM | hit rate 4% among 1,900 | AID 602330;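 note: human MMP-2 activated beforehand with APMA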
Target sequence (P08253 whole entry, looked up): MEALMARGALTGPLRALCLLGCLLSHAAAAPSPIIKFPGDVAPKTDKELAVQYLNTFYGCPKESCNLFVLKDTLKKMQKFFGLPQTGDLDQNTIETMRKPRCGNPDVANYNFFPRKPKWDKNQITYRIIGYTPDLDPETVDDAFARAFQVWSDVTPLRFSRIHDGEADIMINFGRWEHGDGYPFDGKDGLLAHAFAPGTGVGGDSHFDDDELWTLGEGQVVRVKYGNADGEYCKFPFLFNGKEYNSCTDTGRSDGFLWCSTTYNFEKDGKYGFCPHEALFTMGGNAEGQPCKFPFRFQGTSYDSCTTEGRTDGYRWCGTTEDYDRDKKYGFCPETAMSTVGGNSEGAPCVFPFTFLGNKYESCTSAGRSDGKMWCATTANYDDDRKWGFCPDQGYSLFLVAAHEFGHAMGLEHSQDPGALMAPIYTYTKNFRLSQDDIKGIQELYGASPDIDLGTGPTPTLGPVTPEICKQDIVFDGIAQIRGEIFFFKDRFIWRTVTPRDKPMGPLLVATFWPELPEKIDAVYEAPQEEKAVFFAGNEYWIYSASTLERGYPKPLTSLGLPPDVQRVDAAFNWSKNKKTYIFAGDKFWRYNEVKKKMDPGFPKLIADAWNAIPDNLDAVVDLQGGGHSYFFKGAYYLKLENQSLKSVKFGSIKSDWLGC
Thrombin inh = thrombin (bovine) inhibition counter-screen. shares compounds with Rpn11 inh. bovine thrombin cleavage of Ub4-pepOG, fluorescence polarization. inhibition, % at 20 µM. hit rate 13% among 1,900. AID 602333;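 active = mean inhibition at least 40% at 20 µM, or signal 3 deviations below plate average, so some actives read negative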;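 note: plate controls were thrombin with DMSO for no effect and buffer wells lacking thrombin for full effect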
An asterisk follows results filed as active; . = no result shown; + = active, no number. Cut-off read from the data, not from the text of the source, unless noted: active = inhibition above about 40%; inactive = the rest.

SMILES | SENP1 inh | HNF4A DNA FP | CSN deneddyl inh | Rpn11 inh | TPT1 inh | Rpn11 confirm | MMP-2 counter | Thrombin inh
O=C(CSc1nc(-c2ccccc2)c(-c2ccccc2)[nH]1)N1CCN(S(=O)(=O)c2ccccc2)CC1 | 0.0 | -4.7 | -5.4 | + | 2.6 | -3.4 | -4.7 | 5.9
COC(=O)c1ccc(/C(O)=C(\C#N)c2nc3ccccc3s2)cc1 | -3.8 | 3.0 | -2.1 | 1.7 | 2.6 | . | . | .
CC(C)(C)c1ccc(Oc2ccc(N)cn2)cc1 | -6.3 | 64.3* | -78.2 | 55.5* | 5.0 | -10.9 | -26.9 | -20.5
O=C(CSc1nnc(CNC(=O)c2c(F)cccc2Cl)o1)NCc1ccccc1 | 3.8 | -4.9 | -0.4 | 3.7 | 3.0 | . | . | .
CC(CSc1nc2ccccc2s1)Cn1c(N2CCCC2)nc2c1c(=O)[nH]c(=O)n2C (centres undefined) | -0.9 | -0.7 | -3.0 | 34.5* | -2.0 | 11.1 | 37.1 | 7.7
Cn1c(-c2c(N)n(CCCc3ccccc3)c3nc4ccccc4nc23)nc2ccccc21 | -26.6 | 17.2 | 9.5 | 44.5* | . | 35.4 | -7.0 | 22.7
CC(=O)Oc1ccccc1Cn1c(C)c(C(=O)NCCC#N)sc1=O | -3.1 | -3.1 | -0.7 | 1.8 | . | . | . | .
Nc1nc(SCc2ccc(Cl)cc2Cl)nc2nc3c(cc12)CCCC3 | -27.8 | 20.8 | 16.3 | 42.1* | 3.3 | 46.4* | 2.0 | -25.3
COc1ccc(/C=N/N2CCN(Cc3ccc(C)cc3)CC2)cc1Br | -0.1 | 0.9 | 4.4 | 7.2 | -2.0 | . | . | .
FC(F)Oc1ccc(NC(=S)NNc2ccnc3cc(Cl)ccc23)cc1 | -6.4 | 39.0 | 10.9 | 50.5* | 2.9 | 84.0* | 39.1 | +
CC(C)CN(C(=O)c1cccc(Cl)c1)c1c(N)n(CC(C)C)c(=O)[nH]c1=O | -2.5 | 0.6 | 0.7 | 2.7 | -5.2 | . | . | .
CCN(CC)S(=O)(=O)c1cc(C)ccc1SC | 4.1 | 1.3 | -7.6 | 27.8* | 0.7 | -2.6 | -21.0 | 2.4
Cc1cc2oc3ccc(NCCCN4CCOCC4)cc3c(=O)c2cc1C | -17.3 | -0.6 | -0.4 | 3.4 | -1.9 | . | . | .
O=C(Nc1ccccc1-c1nc2ccccc2[nH]1)c1sc2ccccc2c1Cl | . | . | . | . | -0.5 | . | . | .
Cc1cc(C)c2cc(C)c(SCC(=O)NCc3ccco3)nc2c1 | -0.7 | 3.8 | 1.1 | 10.3 | -1.9 | . | . | .
CN(CC(=O)Nc1ccc(F)cc1)C(=O)CCc1nc2sc3c(c2c(=O)[nH]1)CCCC3 | -35.7 | 6.4 | 15.1 | 48.1* | 14.7 | 37.7 | -31.3 | 19.0
COc1ccc(NCc2nnc(SCc3ccc(Cl)cc3)n2-c2ccccc2)cc1 | -1.1 | 2.2 | 8.7 | 10.1 | -0.9 | . | . | .
O=C(C[C@H]1C[C@H](C(=O)N2CCCCC2)[C@@]2(CCc3ccccc3)c3[nH]c4cc(-c5ccco5)ccc4c3CCN2C1=O)NCCN1CCOCC1 | -45.2 | 17.5 | 11.5 | 42.7* | . | 1.4 | 2.7 | -1.7
CCOc1cc(/C=C2/SC(=S)N(CC(=O)O)C2=O)ccc1OC(=O)c1cccs1 | 1.8 | 13.4 | 7.2 | 3.9 | 1.2 | . | . | .
CCCOc1ccc(/C=C/C(=O)N2CCN(C(=O)c3ccco3)CC2)cc1OC | 1.7 | -2.7 | -6.0 | -2.7 | . | . | . | .
CC(C)=CCC/C(C)=C/CNC(=O)C[C@H]1C[C@H](C(=O)N2CCCCC2)[C@@]2(CCc3ccccc3)c3[nH]c4cc(-c5ccco5)ccc4c3CCN2C1=O | -69.1 | 14.7 | 17.6 | 46.8* | . | 15.4 | 2.6 | 3.2
Cc1ccc(S(=O)(=O)NN=CC2(c3ccccc3)CC2)cc1 | 0.9 | 3.0 | -2.1 | 0.0 | . | . | . | .
COC(=O)C1=C(C)N(Cc2ccco2)C(=O)/C1=C\c1ccc([N+](=O)[O-])cc1 | 11.8 | 1.2 | 7.7 | 15.1 | 23.8 | . | . | .
CCc1cccc(NC(=O)Cn2c(=O)n(CCC(=O)NCC3CCCO3)c(=O)c3cc(OC)c(OC)cc32)c1 (centres undefined) | 0.1 | 4.5 | 1.8 | 4.5 | -1.0 | . | . | .
